17 compounds from ChEMBL document CHEMBL1933000, “Design, synthesis and antitumor activity of 4-aminoquinazoline derivatives targeting VEGFR-2 tyrosine kinase” (Bioorg Med Chem Lett, 2012) can be followed below.

The nature of series [1]: Lipophilicity, log P of the compound. The format is physicochemical. The following applies: octanol/water.
Another series concerns HUVEC. In words: Antiproliferative activity against VEGF-stimulated HUVEC after 48 hrs by sulforhodamine B assay. The following applies: Homo sapiens. On the technique in general: In SRB staining, fixed cells bind dye roughly in proportion to their protein.
Series [2] can be described thus: Solubility of the compound in water. The format is physicochemical. The following applies: buffer.
Series [3] is described as follows: Dissociation constant, pKa of the compound. It counts as physicochemical.
Series [4] concerns the target Receptor tyrosine-protein kinase erbB-2 (Homo sapiens, UniProt P04626). In words: Inhibition of HER2.
In series [5] the test system is Mus musculus. As to the kind of experiment: Toxicity in nude BALB/c mouse xenografted with human HepG2 cells assessed as clinically observable signs of toxicity at 100 mg/kg, po qd at 3 doses for 15 days. It counts as organism-based. Also on record: dose 100 mg/kg, route oral. Particulars: in vivo, 360 h. In outline:
(§1)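 BALB/c-nu mice bearing sc flank HepG2 xenografts received oral compound once daily for 15 days, top dose 100 mg/kg, starting five days after implantation. Animals were watched for clinically observable toxicity signs and for body weight loss; n = 8.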
In general terms: Xenograft models place foreign cells or tissue in a host animal.

Series [6] has as its system HepG2. As to the kind of experiment: Antitumor activity against human HepG2 cells xenografted in BALB/c nude mouse assessed as tumor growth inhibition at 20 mg/kg, po qd at 3 doses for 15 days. It counts as functional. Particulars: HepG2, 360 h, read-out: TGI. The procedure, abridged:
(§2)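 HepG2 hepatocarcinoma cells (1 × 10⁷) implanted sc in the flank of BALB/c-nu mice. Once-daily oral dosing of compound or vehicle began five days after implantation and ran 15 days at 20, 50 or 100 mg/kg. Tumor growth followed; %TGI; mean and SE, n = 8.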

The nature of series [7]: Inhibition of AKT.
Series [8] deals with Fibroblast growth factor receptor 1 (Homo sapiens, UniProt P11362). In words: Inhibition of FGFR1.
The target in series [9] is Cyclin-dependent kinase 1 (Homo sapiens, UniProt P06493). As to the kind of experiment: Inhibition of CDK1.
Series [10] deals with HepG2. As to the kind of experiment: Antitumor activity against human HepG2 cells xenografted in BALB/c nude mouse assessed as tumor growth inhibition at 50 mg/kg, po qd at 3 doses for 15 days. The format is functional. The following applies: HepG2, 360 h, read-out: TGI. The procedure, abridged:
as §2

Series [11] concerns the target Vascular endothelial growth factor receptor 2 (Homo sapiens, UniProt P35968). In words: Inhibition of human GST-tagged VEGFR2 intracellular domain using biotin-aminohexyl-EEEEYFELVAKKKK-NH2 as substrate after 30 mins by HTRF assay. For orientation: Time-resolved FRET reads energy transfer from a long-lived donor to a nearby acceptor.
In series [12] the target is Vascular endothelial growth factor receptor 1 (Homo sapiens, UniProt P17948). As to the kind of experiment: Inhibition of VEGFR1.
The target of another series is Angiopoietin-1 receptor (Homo sapiens, UniProt Q02763). In words: Inhibition of Tie2.
Angiopoietin-1 receptor, sequence (Q02763 whole entry): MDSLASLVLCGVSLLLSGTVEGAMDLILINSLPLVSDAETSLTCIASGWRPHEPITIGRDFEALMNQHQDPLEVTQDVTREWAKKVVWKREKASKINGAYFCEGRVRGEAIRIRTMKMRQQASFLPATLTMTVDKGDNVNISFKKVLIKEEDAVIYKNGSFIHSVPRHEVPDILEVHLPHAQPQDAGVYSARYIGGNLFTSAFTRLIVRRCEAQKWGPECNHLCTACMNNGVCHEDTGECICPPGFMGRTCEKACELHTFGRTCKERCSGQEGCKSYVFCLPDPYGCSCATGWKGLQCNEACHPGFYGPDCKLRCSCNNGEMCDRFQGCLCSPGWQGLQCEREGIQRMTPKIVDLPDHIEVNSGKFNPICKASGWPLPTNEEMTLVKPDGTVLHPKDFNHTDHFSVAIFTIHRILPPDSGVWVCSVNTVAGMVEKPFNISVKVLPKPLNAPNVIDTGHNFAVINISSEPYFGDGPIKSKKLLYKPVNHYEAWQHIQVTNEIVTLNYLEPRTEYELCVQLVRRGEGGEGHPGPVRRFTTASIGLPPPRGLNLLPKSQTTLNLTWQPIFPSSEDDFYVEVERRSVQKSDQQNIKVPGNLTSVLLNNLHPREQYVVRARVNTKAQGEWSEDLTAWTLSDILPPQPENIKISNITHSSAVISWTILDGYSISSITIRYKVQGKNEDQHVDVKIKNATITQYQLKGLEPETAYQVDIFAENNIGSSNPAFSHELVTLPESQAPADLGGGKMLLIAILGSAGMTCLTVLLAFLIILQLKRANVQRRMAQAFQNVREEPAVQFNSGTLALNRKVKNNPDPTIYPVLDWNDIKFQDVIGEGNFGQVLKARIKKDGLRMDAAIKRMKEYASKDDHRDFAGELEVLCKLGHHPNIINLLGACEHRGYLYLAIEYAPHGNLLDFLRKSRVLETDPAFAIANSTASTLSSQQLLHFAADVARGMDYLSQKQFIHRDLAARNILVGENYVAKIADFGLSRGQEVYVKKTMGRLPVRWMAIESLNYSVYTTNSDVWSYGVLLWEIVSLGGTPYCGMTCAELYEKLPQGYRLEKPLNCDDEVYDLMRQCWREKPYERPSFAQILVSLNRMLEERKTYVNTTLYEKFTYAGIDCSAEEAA
Series [13] addresses Platelet-derived growth factor receptor alpha (Homo sapiens, UniProt P16234). As to the kind of experiment: Inhibition of PDGFRalpha.
For series [14], the target named is Vascular endothelial growth factor receptor 3 (Homo sapiens, UniProt P35916). In words: Inhibition of VEGFR3.
Vascular endothelial growth factor receptor 3, sequence (P35916 whole entry): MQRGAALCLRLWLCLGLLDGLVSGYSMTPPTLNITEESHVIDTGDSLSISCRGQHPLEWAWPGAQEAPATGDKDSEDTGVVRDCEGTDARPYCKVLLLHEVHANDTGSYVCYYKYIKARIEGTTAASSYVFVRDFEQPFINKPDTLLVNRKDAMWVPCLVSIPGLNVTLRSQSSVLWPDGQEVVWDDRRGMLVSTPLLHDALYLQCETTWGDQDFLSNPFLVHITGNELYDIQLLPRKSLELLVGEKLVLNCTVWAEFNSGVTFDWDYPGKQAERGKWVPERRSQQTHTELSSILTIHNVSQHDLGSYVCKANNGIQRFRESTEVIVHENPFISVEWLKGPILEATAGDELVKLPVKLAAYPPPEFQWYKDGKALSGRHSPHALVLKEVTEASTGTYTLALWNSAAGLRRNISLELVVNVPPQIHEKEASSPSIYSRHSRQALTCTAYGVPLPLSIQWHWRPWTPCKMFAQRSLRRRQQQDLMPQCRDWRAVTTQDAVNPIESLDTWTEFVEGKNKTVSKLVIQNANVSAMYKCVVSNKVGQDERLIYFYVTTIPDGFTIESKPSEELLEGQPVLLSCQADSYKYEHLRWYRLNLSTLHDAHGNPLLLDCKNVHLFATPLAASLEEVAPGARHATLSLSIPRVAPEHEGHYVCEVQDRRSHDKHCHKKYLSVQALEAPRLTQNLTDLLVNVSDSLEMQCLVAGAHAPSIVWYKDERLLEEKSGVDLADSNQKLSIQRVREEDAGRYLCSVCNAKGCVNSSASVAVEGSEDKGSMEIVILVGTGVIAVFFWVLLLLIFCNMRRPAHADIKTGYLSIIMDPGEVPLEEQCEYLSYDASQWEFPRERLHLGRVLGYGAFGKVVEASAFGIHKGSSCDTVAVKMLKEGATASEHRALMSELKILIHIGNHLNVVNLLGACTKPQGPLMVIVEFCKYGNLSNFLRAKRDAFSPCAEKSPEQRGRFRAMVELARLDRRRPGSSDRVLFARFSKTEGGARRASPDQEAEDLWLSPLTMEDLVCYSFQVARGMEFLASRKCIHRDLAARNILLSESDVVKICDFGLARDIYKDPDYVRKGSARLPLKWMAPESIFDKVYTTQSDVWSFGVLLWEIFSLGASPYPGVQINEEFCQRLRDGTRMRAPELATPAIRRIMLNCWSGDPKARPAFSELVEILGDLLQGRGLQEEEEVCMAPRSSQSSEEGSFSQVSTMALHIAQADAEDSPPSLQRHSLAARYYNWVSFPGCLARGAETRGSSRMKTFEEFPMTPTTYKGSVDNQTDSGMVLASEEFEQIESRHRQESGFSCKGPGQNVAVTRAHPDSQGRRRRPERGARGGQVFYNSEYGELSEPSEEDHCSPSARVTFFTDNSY
Series [15] concerns HepG2. In words: Antitumor activity against human HepG2 cells xenografted in BALB/c nude mouse assessed as tumor growth inhibition at 100 mg/kg, po qd at 3 doses for 15 days. The format is functional. Particulars: HepG2, 360 h, read-out: TGI. The procedure, abridged:
as §2

Series [16] relates to Mus musculus. As to the kind of experiment: Toxicity in nude BALB/c mouse xenografted with human HepG2 cells assessed as weight loss at 100 mg/kg, po qd at 3 doses for 15 days. The following applies: in vivo, 360 h. Also on record: dose 100 mg/kg, route oral. It counts as organism-based. The procedure, abridged: as §1
Series [17] has as its system HepG2. As to the kind of experiment: Antitumor activity against human HepG2 cells xenografted in BALB/c nude mouse assessed as tumor growth inhibition administered as po qd at 3 doses for 15 days. It counts as functional, organism-based. The procedure, abridged: as §2

Each structure is given as a SMILES string.

Vascular endothelial growth factor receptor 2, sequence (P35968 whole entry, the tested form may be a part): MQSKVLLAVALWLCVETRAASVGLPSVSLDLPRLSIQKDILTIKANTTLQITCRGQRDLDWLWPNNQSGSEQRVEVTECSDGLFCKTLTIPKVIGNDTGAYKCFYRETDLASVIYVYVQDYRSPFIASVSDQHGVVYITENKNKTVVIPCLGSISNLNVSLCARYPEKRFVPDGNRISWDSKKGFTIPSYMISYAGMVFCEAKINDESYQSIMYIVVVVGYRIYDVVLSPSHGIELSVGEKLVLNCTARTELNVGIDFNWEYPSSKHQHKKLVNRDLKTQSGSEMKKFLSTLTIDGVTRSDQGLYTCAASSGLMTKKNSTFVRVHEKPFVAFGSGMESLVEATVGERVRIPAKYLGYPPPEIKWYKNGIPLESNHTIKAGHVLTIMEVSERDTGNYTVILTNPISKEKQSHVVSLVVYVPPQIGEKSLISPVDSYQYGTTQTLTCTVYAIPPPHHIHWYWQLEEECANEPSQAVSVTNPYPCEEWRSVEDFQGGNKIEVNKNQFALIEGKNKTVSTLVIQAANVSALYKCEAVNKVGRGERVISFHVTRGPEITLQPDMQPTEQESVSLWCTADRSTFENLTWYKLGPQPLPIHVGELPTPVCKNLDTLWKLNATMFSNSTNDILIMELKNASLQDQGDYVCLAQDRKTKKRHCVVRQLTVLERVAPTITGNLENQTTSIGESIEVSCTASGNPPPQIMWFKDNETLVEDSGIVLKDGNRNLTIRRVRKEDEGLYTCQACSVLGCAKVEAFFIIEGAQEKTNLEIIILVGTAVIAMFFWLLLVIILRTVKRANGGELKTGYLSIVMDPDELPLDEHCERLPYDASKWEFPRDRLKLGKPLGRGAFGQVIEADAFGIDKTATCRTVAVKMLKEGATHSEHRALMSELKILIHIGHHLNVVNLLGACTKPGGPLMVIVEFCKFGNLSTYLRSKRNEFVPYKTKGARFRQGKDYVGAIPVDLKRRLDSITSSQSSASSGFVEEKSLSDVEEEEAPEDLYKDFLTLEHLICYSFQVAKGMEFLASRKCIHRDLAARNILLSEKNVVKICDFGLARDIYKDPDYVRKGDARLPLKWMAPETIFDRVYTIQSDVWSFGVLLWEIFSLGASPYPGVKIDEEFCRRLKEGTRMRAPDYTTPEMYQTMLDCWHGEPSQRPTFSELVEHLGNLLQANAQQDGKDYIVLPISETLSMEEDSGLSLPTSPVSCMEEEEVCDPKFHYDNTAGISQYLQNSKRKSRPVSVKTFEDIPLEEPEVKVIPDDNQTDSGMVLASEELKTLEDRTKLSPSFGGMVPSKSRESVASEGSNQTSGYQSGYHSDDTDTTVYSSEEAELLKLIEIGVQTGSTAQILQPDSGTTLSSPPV
Receptor tyrosine-protein kinase erbB-2, sequence (P04626 whole entry): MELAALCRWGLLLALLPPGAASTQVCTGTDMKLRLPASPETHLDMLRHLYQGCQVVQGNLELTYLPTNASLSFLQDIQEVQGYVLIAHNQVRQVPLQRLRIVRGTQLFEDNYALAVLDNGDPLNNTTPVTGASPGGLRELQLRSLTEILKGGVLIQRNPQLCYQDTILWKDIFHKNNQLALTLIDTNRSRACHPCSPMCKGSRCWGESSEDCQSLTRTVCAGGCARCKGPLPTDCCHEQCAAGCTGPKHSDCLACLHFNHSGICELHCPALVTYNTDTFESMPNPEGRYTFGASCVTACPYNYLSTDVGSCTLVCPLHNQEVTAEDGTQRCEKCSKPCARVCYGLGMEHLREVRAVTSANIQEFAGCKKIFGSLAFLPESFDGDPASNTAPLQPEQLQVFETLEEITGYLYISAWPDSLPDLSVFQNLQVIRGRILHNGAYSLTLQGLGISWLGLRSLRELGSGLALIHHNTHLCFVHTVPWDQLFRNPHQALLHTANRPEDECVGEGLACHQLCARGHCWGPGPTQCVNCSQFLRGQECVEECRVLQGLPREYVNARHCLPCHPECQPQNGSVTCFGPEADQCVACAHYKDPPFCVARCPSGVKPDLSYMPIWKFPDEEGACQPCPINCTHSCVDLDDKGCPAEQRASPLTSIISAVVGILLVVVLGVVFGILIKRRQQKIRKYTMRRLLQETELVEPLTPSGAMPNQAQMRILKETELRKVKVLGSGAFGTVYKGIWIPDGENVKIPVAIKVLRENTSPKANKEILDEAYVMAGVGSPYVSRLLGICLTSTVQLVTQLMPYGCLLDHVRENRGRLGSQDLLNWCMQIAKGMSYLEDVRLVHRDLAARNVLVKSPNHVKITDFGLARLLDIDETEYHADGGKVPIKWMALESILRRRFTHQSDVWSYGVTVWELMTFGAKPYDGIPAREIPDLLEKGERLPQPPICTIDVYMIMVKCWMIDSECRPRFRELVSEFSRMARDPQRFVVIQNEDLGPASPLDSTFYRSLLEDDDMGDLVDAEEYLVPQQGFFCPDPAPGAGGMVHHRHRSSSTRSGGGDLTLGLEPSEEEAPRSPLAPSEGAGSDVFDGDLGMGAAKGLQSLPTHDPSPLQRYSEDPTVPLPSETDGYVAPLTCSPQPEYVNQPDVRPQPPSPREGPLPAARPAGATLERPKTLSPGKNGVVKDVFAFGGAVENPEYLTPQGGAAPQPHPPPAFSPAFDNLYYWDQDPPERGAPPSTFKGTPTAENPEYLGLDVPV

As for `CNC(=O)c1cc(Oc2ccc(NC(=O)Nc3ccc(Cl)c(C(F)(F)F)c3)cc2)ccn1` [SORAFENIB], the log partition coefficient (logP) in [1] is 5. `CN1CCC(COc2ccc3c(Nc4ccc(CC(=O)Nc5cccc(F)c5)cc4)ncnc3c2)CC1` showed an IC50 in the series with HUVEC of 237 nM. Still for that read-out and setting: in the case of `CN1CCC(COc2ccc3c(Nc4ccc(NC(=O)Nc5cccc(F)c5)c(Cl)c4)ncnc3c2)CC1` it was 132 nM. On the same count and under the same terms, the value for `CN1CCC(COc2ccc3c(Nc4ccc(NC(=O)Nc5cccc(F)c5)c(F)c4)ncnc3c2)CC1` was 67 nM. Consider `CN1CCC(COc2ccc3c(Nc4ccc(CC(=O)Nc5ccc(Cl)c(C(F)(F)F)c5)cc4)ncnc3c2)CC1`, for which the IC50 in the series on HUVEC was found to be 258 nM. On the same count and under the same terms, in the case of `CN1CCC(COc2ccc3c(Nc4ccc(NC(=O)NC5CC5)cc4)ncnc3c2)CC1` it was 324 nM. Still for that read-out and setting: in the case of `CN1CCC(COc2ccc3c(Nc4ccc(CC(=O)Nc5ccc(F)c(F)c5)cc4)ncnc3c2)CC1` it was 308 nM. `COc1cc2c(Nc3ccc(NC(=O)Nc4cccc(F)c4)c(F)c3)ncnc2cc1OCC1CCN(C)CC1`: in the series on HUVEC, the IC50 was 185 nM. In the series with HUVEC, `COc1cc2c(Nc3ccc(Br)cc3F)ncnc2cc1OCC1CCN(C)CC1` [VANDETANIB] came in with a half-inhibitory concentration (IC50) of 187 nM. In addition, the solubility result in [2] is “soluble”.

Regarding `CN1CCC(COc2ccc3c(Nc4ccc(NC(=O)Nc5ccc(Br)cc5F)cc4)ncnc3c2)CC1`, 233 nM corresponded to half-maximal inhibition with HUVEC (IC50). As to `CN1CCC(COc2ccc3c(Nc4ccc(NC(=O)Nc5ccc(Cl)c(C(F)(F)F)c5)cc4)ncnc3c2)CC1`, the midpoint of inhibition with HUVEC, the IC50, lay at 92 nM. With `CN1CCCCC1`, the pKa in series [3] turned out to be 8.1. On to `COc1cc2c(Nc3ccc(NC(=O)Nc4cccc(F)c4)cc3)ncnc2cc1OCC1CCN(C)CC1`, for which it took 179 nM to reach half-maximal inhibition in the series with HUVEC (IC50). In the series with HUVEC, `CN1CCC(COc2ccc3c(Nc4ccc(NC(=O)Nc5ccc(F)c(F)c5)cc4)ncnc3c2)CC1` registered a half-maximal inhibitory concentration (IC50) of 89 nM. The same measure, in the same setting: the value for `Cc1ccc(NC(=O)Nc2ccc(Nc3ncnc4cc(OCC5CCN(C)CC5)ccc34)cc2)cc1Br` was 196 nM. On the same count and under the same terms, in the case of `CCNC(=O)Nc1ccc(Nc2ncnc3cc(OCC4CCN(C)CC4)ccc23)cc1` it was 587 nM. Consider `CN1CCC(COc2ccc3c(Nc4ccc(NC(=O)Nc5cccc(F)c5)cc4)ncnc3c2)CC1`, for which the IC50 in series [4] was above 10000 nM; in series [7], 8710 nM; in series [8], above 10000 nM; in [9] it was 10000 nM; in [11] it was 5.5 nM; in series [12] it was 1920 nM. Moreover, the half-maximal inhibitory concentration (IC50) with HUVEC was 52 nM; at Angiopoietin-1 receptor it was above 10000 nM; in series [13], 1360 nM; in series [14], 9.6 nM. Also, the Activity result with Mus musculus [5] and in the series with Mus musculus [16] was “Non-toxic” each time. Further, the inhibition in vivo at 20 mg/kg in the series with HepG2 [6] was 25.6%. For the same compound, the inhibition in vivo at 50 mg/kg with HepG2 [10] was 61.4%. For the same compound, the inhibition in vivo at 100 mg/kg in the series on HepG2 [15] was determined as 83.6%. Also, the TGI entry in the series on HepG2 [17] is “Dose-dependent effect”.

As usually defined, the logP is a log measure of how a compound divides between an organic and an aqueous phase. High values mean a more lipophilic compound, low ones a more hydrophilic compound. By IC50 is commonly meant the point on the concentration scale where inhibition reaches its midpoint. The pKa is the pH at which an ionisable group is half protonated. Low values mean a group that gives up its proton readily, high ones a group that holds its proton tightly.
